In ChEMBL document CHEMBL5724801, “EUbOPEN Chemogenomics Library - Multiplex” (2024):
Where “and” joins values, the source holds several entries; their conditions need not be identical. Equal entries are not always repeated.

Test system: Fibroblast
Test: Multiplex assay against human fibroblast
Format: toxicity, cell-based
In short: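 Cells were classed with CellPathfinder machine-learning gating, first as Hoechst high-intensity objects or normal cells, then (normal cells) as healthy, pyknosed or fragmented nuclei, and finally (pyknosed cells) as mitotic or apoptotic. Staining of live cells at seeding used Hoechst33342, BioTracker Green Microtubule Cytoskeleton Dye, MitoTracker Red and Annexin V Alexa Fluor 680, with imaging on a CQ1 microscope at 37°C and 5% CO2 after compound addition. Tubulin, mitochondrial-mass and membrane-permeability phenotypes are per cents of healthy-nucleus cells.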

[1] = 12 h, 1 µM, compound concentration 1 uM
[2] = 12 h, 10 µM, compound concentration 10 uM
[3] = 24 h, 1 µM, compound concentration 1 uM
[4] = 24 h, 10 µM, compound concentration 10 uM
[5] = 48 h, 1 µM, compound concentration 1 uM
[6] = 48 h, 10 µM, compound concentration 10 uM

`Cl.N=C(N)NC(=O)Cc1c(Cl)cccc1Cl` [GUANFACINE HYDROCHLORIDE] was tested, and the “Population Apoptotic (%)” value [1] was 44% and 28%, the “Population Fragmented Nuclei (%)” value [1] was 20% and 23% and the “Population Healthy Nuclei (%)” value [1] was 62% and 45%. For the same molecule, the “Population Hoechst High Intensity Objects (%)” value [1] was 2%, the “Population Membrane Permeable-Phenotype (%)” value [1] was 0% and 3% and the “Population Mitochondria Different-Phenotype (%)” value [1] was 4% and 7%. The “Population Mitotic Cells (%)” value [1] was 55% and 71%, the “Population Normal (%)” value [1] was 97% and the “Population Pyknosed Nuclei (%)” value [1] was 16% and 31%. The “Population Tubulin-Different-Phenotype (%)” value [1] was 32% and 46%, the “Total Cell Count” value [1] was 167 and 149 and the “Population Apoptotic (%)” value [2] was 66% and 35%. For the same molecule, the “Population Fragmented Nuclei (%)” value [2] was 16% and 22%, the “Population Healthy Nuclei (%)” value [2] was 68% and 47% and the “Population Hoechst High Intensity Objects (%)” value [2] was 0% and 10%. For the same molecule, the “Population Membrane Permeable-Phenotype (%)” value [2] was 1% and 5%, the “Population Mitochondria Different-Phenotype (%)” value [2] was 5% and the “Population Mitotic Cells (%)” value [2] was 33% and 64%. The “Population Normal (%)” value [2] was 99% and 89%, the “Population Pyknosed Nuclei (%)” value [2] was 15% and 29% and the “Population Tubulin-Different-Phenotype (%)” value [2] was 24% and 46%. For the same molecule, the “Total Cell Count” value [2] was 139 and 127, the “Population Apoptotic (%)” value [3] was 58% and 45% and the “Population Fragmented Nuclei (%)” value [3] was 22% and 23%. The “Population Healthy Nuclei (%)” value [3] was 62% and 46%, the “Population Hoechst High Intensity Objects (%)” value [3] was 1% and 6% and the “Population Membrane Permeable-Phenotype (%)” value [3] was 0% and 12%. The “Population Mitochondria Different-Phenotype (%)” value [3] was 5% and 8%, the “Population Mitotic Cells (%)” value [3] was 41% and 54% and the “Population Normal (%)” value [3] was 98% and 93%. For the same molecule, the “Population Pyknosed Nuclei (%)” value [3] was 14% and 30%, the “Population Tubulin-Different-Phenotype (%)” value [3] was 26% and 50% and the “Total Cell Count” value [3] was 169 and 130. The “Population Apoptotic (%)” value [4] was 63% and 25%, the “Population Fragmented Nuclei (%)” value [4] was 17% and 26% and the “Population Healthy Nuclei (%)” value [4] was 68% and 55%. For the same molecule, the “Population Hoechst High Intensity Objects (%)” value [4] was 1% and 4%, the “Population Membrane Permeable-Phenotype (%)” value [4] was 0% and 13% and the “Population Mitochondria Different-Phenotype (%)” value [4] was 4% and 3%. The “Population Mitotic Cells (%)” value [4] was 36% and 75%, the “Population Normal (%)” value [4] was 98% and 95% and the “Population Pyknosed Nuclei (%)” value [4] was 14% and 18%. The “Total Cell Count” value [4] was 137 and 114, the “Population Apoptotic (%)” value [5] was 61% and 50% and the “Population Fragmented Nuclei (%)” value [5] was 25% and 33%. For the same molecule, the “Population Healthy Nuclei (%)” value [5] was 63% and 45%, the “Population Hoechst High Intensity Objects (%)” value [5] was 1% and 3% and the “Population Membrane Permeable-Phenotype (%)” value [5] was 0% and 4%. The “Population Mitochondria Different-Phenotype (%)” value [5] was 6% and 11%, the “Population Mitotic Cells (%)” value [5] was 38% and 50% and the “Population Normal (%)” value [5] was 98% and 96%. The “Population Pyknosed Nuclei (%)” value [5] was 11% and 21%, the “Population Tubulin-Different-Phenotype (%)” value [5] was 32% and 57% and the “Total Cell Count” value [5] was 162 and 145. For the same molecule, the “Population Apoptotic (%)” value [6] was 66% and 45%, the “Population Fragmented Nuclei (%)” value [6] was 22% and 39% and the “Population Healthy Nuclei (%)” value [6] was 67% and 41%. The “Population Hoechst High Intensity Objects (%)” value [6] was 1% and 6%, the “Population Membrane Permeable-Phenotype (%)” value [6] was 1% and 8% and the “Population Mitochondria Different-Phenotype (%)” value [6] was 6% and 2%. For the same molecule, the “Population Mitotic Cells (%)” value [6] was 33% and 54%, the “Population Normal (%)” value [6] was 98% and 93% and the “Population Pyknosed Nuclei (%)” value [6] was 10% and 19%. For the same molecule, the “Population Tubulin-Different-Phenotype (%)” value [6] was 24% and 67% and the “Total Cell Count” value [6] was 142 and 120.
With `CCCCC[C@H](O)/C=C/[C@H]1[C@H](O)CC(=O)[C@@H]1CCCCCCC(=O)O` [ALPROSTADIL] the “Population Apoptotic (%)” value [1] was 61% and 43%, the “Population Fragmented Nuclei (%)” value [1] was 16% and 23% and the “Population Healthy Nuclei (%)” value [1] was 71% and 57%. The “Population Hoechst High Intensity Objects (%)” value [1] was 0% and 4%, the “Population Membrane Permeable-Phenotype (%)” value [1] was 0% and 10% and the “Population Mitochondria Different-Phenotype (%)” value [1] was 1% and 2%. For the same molecule, the “Population Mitotic Cells (%)” value [1] was 38% and 56%, the “Population Normal (%)” value [1] was 99% and 95% and the “Population Pyknosed Nuclei (%)” value [1] was 12% and 18%. For the same molecule, the “Total Cell Count” value [1] was 150 and 169, the “Population Apoptotic (%)” value [2] was 36% and 34% and the “Population Healthy Nuclei (%)” value [2] was 75% and 43%. For the same molecule, the “Population Membrane Permeable-Phenotype (%)” value [2] was 2% and 11%, the “Population Mitochondria Different-Phenotype (%)” value [2] was 4% and 1% and the “Population Mitotic Cells (%)” value [2] was 63% and 65%. For the same molecule, the “Population Normal (%)” value [2] was 94% and 83%, the “Population Pyknosed Nuclei (%)” value [2] was 17% and 31% and the “Population Tubulin-Different-Phenotype (%)” value [2] was 26% and 45%. For the same molecule, the “Total Cell Count” value [2] was 136 and 146, the “Population Apoptotic (%)” value [3] was 25% and 43% and the “Population Fragmented Nuclei (%)” value [3] was 15% and 22%. The “Population Healthy Nuclei (%)” value [3] was 73% and 53%, the “Population Hoechst High Intensity Objects (%)” value [3] was 0% and 2% and the “Population Membrane Permeable-Phenotype (%)” value [3] was 0% and 8%. For the same molecule, the “Population Mitochondria Different-Phenotype (%)” value [3] was 1% and 8%, the “Population Mitotic Cells (%)” value [3] was 75% and 56% and the “Population Normal (%)” value [3] was 99% and 97%. The “Population Pyknosed Nuclei (%)” value [3] was 10% and 24%, the “Population Tubulin-Different-Phenotype (%)” value [3] was 15% and 40% and the “Total Cell Count” value [3] was 147 and 165. For the same molecule, the “Population Apoptotic (%)” value [4] was 63% and 30%, the “Population Fragmented Nuclei (%)” value [4] was 14% and 27% and the “Population Healthy Nuclei (%)” value [4] was 69% and 45%. The “Population Membrane Permeable-Phenotype (%)” value [4] was 0% and 16%, the “Population Mitochondria Different-Phenotype (%)” value [4] was 2% and 3% and the “Population Mitotic Cells (%)” value [4] was 36% and 69%. The “Population Normal (%)” value [4] was 97% and 86%, the “Population Pyknosed Nuclei (%)” value [4] was 15% and 26% and the “Total Cell Count” value [4] was 147 and 157. The “Population Apoptotic (%)” value [5] was 32% and 55%, the “Population Fragmented Nuclei (%)” value [5] was 18% and 26% and the “Population Healthy Nuclei (%)” value [5] was 62% and 51%. For the same molecule, the “Population Hoechst High Intensity Objects (%)” value [5] was 1% and 3%, the “Population Membrane Permeable-Phenotype (%)” value [5] was 1% and 6% and the “Population Mitochondria Different-Phenotype (%)” value [5] was 4% and 8%. The “Population Mitotic Cells (%)” value [5] was 67% and 44%, the “Population Normal (%)” value [5] was 98% and 96% and the “Population Pyknosed Nuclei (%)” value [5] was 18% and 21%. For the same molecule, the “Population Tubulin-Different-Phenotype (%)” value [5] was 30% and 44%, the “Total Cell Count” value [5] was 152 and 162 and the “Population Apoptotic (%)” value [6] was 62% and 48%. For the same molecule, the “Population Fragmented Nuclei (%)” value [6] was 11% and 33%, the “Population Healthy Nuclei (%)” value [6] was 62% and 44% and the “Population Mitochondria Different-Phenotype (%)” value [6] was 7%. For the same molecule, the “Population Mitotic Cells (%)” value [6] was 37% and 51%, the “Population Normal (%)” value [6] was 97% and 83% and the “Population Pyknosed Nuclei (%)” value [6] was 26% and 22%. For the same molecule, the “Population Tubulin-Different-Phenotype (%)” value [6] was 34% and 60% and the “Total Cell Count” value [6] was 144.
